From ChEMBL document CHEMBL5303300, “EUbOPEN Chemogenomics Library - Multiplex” (2023)
Several values for one entry are separate records, joined by “and”; a condition that tells them apart may be missing. Equal entries are not always repeated.

Experiments:
Assay type in all cases: toxicity, cell-based
U2OS = experiment: Multiplex assay against U2OS; details: human, number of replicates 2
How it was run: (§1)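 Tubulin, mitochondrial-mass and membrane-permeability phenotypes are per cents of healthy-nucleus cells. Cells were gated by CellPathfinder machine learning into Hoechst high-intensity objects or normal cells, normal cells into healthy, pyknosed or fragmented nuclei, and pyknosed cells into mitotic or apoptotic. Before that, live cells stained at seeding with Hoechst33342, BioTracker Green Microtubule Cytoskeleton Dye, MitoTracker Red and Annexin V Alexa Fluor 680 were imaged on a CQ1 microscope at 37°C and 5% CO2 after compound addition.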

HEK-293T = experiment: Multiplex assay against HEK293T; details: human, number of replicates 2; how it was run: as §1
Fibroblast = experiment: Multiplex assay against human fibroblast; details: number of replicates 2; how it was run: as §1
[1] = 12 h, 1 µM, compound concentration 1 uM
[2] = 12 h, 10 µM, compound concentration 10 uM
[3] = 24 h, 1 µM, compound concentration 1 uM
[4] = 24 h, 10 µM, compound concentration 10 uM
[5] = 48 h, 1 µM, compound concentration 1 uM
[6] = 48 h, 10 µM, compound concentration 10 uM

## C[C@H](N)Cn1ccc2cc(F)c(Cl)cc21.O=C(O)/C=C/C(=O)O
U2OS; [1]
  Population Apoptotic (%): 47% and 66%
  Population Fragmented Nuclei (%): 4% and 8%
  Population Healthy Nuclei (%): 87% and 84%
  Population Hoechst High Intensity Objects (%): 0%
  Population Membrane Permeable-Phenotype (%): 0%
  Population Mitochondria Different-Phenotype (%): 0%
  Population Mitotic Cells (%): 52% and 33%
  Population Normal (%): 99% and 100%
  Population Pyknosed Nuclei (%): 8% and 6%
  Population Tubulin-Different-Phenotype (%): 94% and 44%
U2OS; [2]
  Population Apoptotic (%): 40% and 50%
  Population Fragmented Nuclei (%): 5% and 12%
  Population Healthy Nuclei (%): 88% and 75%
  Population Hoechst High Intensity Objects (%): 0%
  Population Membrane Permeable-Phenotype (%): 1% and 8%
  Population Mitochondria Different-Phenotype (%): 1% and 0%
  Population Mitotic Cells (%): 60% and 50%
  Population Normal (%): 99% and 100%
  Population Pyknosed Nuclei (%): 6% and 12%
  Population Tubulin-Different-Phenotype (%): 62% and 37%
U2OS; [3]
  Population Apoptotic (%): 100% and 62%
  Population Fragmented Nuclei (%): 6% and 1%
  Population Healthy Nuclei (%): 91% and 90%
  Population Hoechst High Intensity Objects (%): 0%
  Population Membrane Permeable-Phenotype (%): 0%
  Population Mitochondria Different-Phenotype (%): 0%
  Population Normal (%): 100% and 99%
  Population Pyknosed Nuclei (%): 2% and 7%
  Population Tubulin-Different-Phenotype (%): 54% and 88%
U2OS; [4]
  Population Apoptotic (%): 42% and 80%
  Population Fragmented Nuclei (%): 3% and 9%
  Population Healthy Nuclei (%): 89% and 78%
  Population Hoechst High Intensity Objects (%): 0%
  Population Membrane Permeable-Phenotype (%): 1% and 3%
  Population Mitochondria Different-Phenotype (%): 1% and 0%
  Population Mitotic Cells (%): 57% and 20%
  Population Normal (%): 99% and 100%
  Population Pyknosed Nuclei (%): 6% and 12%
  Population Tubulin-Different-Phenotype (%): 73% and 31%
U2OS; [5]
  Population Apoptotic (%): 54% and 34%
  Population Fragmented Nuclei (%): 5% and 2%
  Population Healthy Nuclei (%): 83% and 90%
  Population Hoechst High Intensity Objects (%): 0%
  Population Membrane Permeable-Phenotype (%): 0% and 1%
  Population Mitochondria Different-Phenotype (%): 0%
  Population Mitotic Cells (%): 45% and 65%
  Population Normal (%): 100%
  Population Pyknosed Nuclei (%): 11% and 7%
  Population Tubulin-Different-Phenotype (%): 69% and 92%
U2OS; [6]
  Population Apoptotic (%): 50% and 52%
  Population Fragmented Nuclei (%): 10% and 5%
  Population Healthy Nuclei (%): 75% and 89%
  Population Hoechst High Intensity Objects (%): 0%
  Population Membrane Permeable-Phenotype (%): 1%
  Population Mitochondria Different-Phenotype (%): 0%
  Population Mitotic Cells (%): 50% and 47%
  Population Normal (%): 100%
  Population Pyknosed Nuclei (%): 13% and 5%
  Population Tubulin-Different-Phenotype (%): 55% and 81%
HEK-293T; [1]
  Population Apoptotic (%): 38% and 46%
  Population Fragmented Nuclei (%): 3% and 2%
  Population Healthy Nuclei (%): 82% and 85%
  Population Hoechst High Intensity Objects (%): 8%
  Population Membrane Permeable-Phenotype (%): 1%
  Population Mitochondria Different-Phenotype (%): 17% and 15%
  Population Mitotic Cells (%): 61% and 53%
  Population Normal (%): 91%
  Population Pyknosed Nuclei (%): 14% and 11%
  Population Tubulin-Different-Phenotype (%): 59% and 53%
  Total Cell Count: 737 and 645
HEK-293T; [2]
  Population Apoptotic (%): 58% and 55%
  Population Fragmented Nuclei (%): 4% and 5%
  Population Healthy Nuclei (%): 83% and 79%
  Population Hoechst High Intensity Objects (%): 8% and 9%
  Population Membrane Permeable-Phenotype (%): 5% and 1%
  Population Mitochondria Different-Phenotype (%): 28% and 20%
  Population Mitotic Cells (%): 41% and 44%
  Population Normal (%): 91% and 90%
  Population Pyknosed Nuclei (%): 12% and 14%
  Population Tubulin-Different-Phenotype (%): 81% and 72%
  Total Cell Count: 443 and 563
HEK-293T; [3]
  Population Apoptotic (%): 52% and 57%
  Population Fragmented Nuclei (%): 10% and 6%
  Population Healthy Nuclei (%): 77% and 82%
  Population Hoechst High Intensity Objects (%): 7%
  Population Membrane Permeable-Phenotype (%): 1% and 2%
  Population Mitochondria Different-Phenotype (%): 6% and 4%
  Population Mitotic Cells (%): 47% and 42%
  Population Normal (%): 92%
  Population Pyknosed Nuclei (%): 12% and 10%
  Population Tubulin-Different-Phenotype (%): 32% and 28%
  Total Cell Count: 1141 and 1024
HEK-293T; [4]
  Population Apoptotic (%): 63% and 59%
  Population Fragmented Nuclei (%): 8% and 7%
  Population Healthy Nuclei (%): 83% and 84%
  Population Hoechst High Intensity Objects (%): 9% and 11%
  Population Membrane Permeable-Phenotype (%): 2% and 3%
  Population Mitochondria Different-Phenotype (%): 16% and 8%
  Population Mitotic Cells (%): 36% and 40%
  Population Normal (%): 90% and 88%
  Population Pyknosed Nuclei (%): 7% and 8%
  Population Tubulin-Different-Phenotype (%): 72% and 40%
  Total Cell Count: 634 and 884
HEK-293T; [5]
  Population Apoptotic (%): 18% and 17%
  Population Fragmented Nuclei (%): 17% and 11%
  Population Healthy Nuclei (%): 80% and 85%
  Population Hoechst High Intensity Objects (%): 9%
  Population Membrane Permeable-Phenotype (%): 5% and 3%
  Population Mitochondria Different-Phenotype (%): 0%
  Population Mitotic Cells (%): 81% and 82%
  Population Normal (%): 90%
  Population Pyknosed Nuclei (%): 2%
  Population Tubulin-Different-Phenotype (%): 14% and 11%
  Total Cell Count: 2886 and 2112
HEK-293T; [6]
  Population Apoptotic (%): 40% and 17%
  Population Fragmented Nuclei (%): 15% and 12%
  Population Healthy Nuclei (%): 80% and 84%
  Population Hoechst High Intensity Objects (%): 11% and 7%
  Population Membrane Permeable-Phenotype (%): 8% and 4%
  Population Mitochondria Different-Phenotype (%): 1%
  Population Mitotic Cells (%): 59% and 82%
  Population Normal (%): 88% and 92%
  Population Pyknosed Nuclei (%): 3%
  Population Tubulin-Different-Phenotype (%): 36% and 20%
  Total Cell Count: 1535 and 2025
Fibroblast; [1]
  Population Apoptotic (%): 44% and 40%
  Population Fragmented Nuclei (%): 14%
  Population Healthy Nuclei (%): 74% and 61%
  Population Hoechst High Intensity Objects (%): 0%
  Population Membrane Permeable-Phenotype (%): 5% and 6%
  Population Mitochondria Different-Phenotype (%): 0% and 1%
  Population Mitotic Cells (%): 55% and 60%
  Population Normal (%): 100%
  Population Pyknosed Nuclei (%): 11% and 24%
  Population Tubulin-Different-Phenotype (%): 14% and 11%
  Total Cell Count: 252 and 208
Fibroblast; [2]
  Population Apoptotic (%): 45% and 37%
  Population Fragmented Nuclei (%): 14% and 22%
  Population Healthy Nuclei (%): 69% and 58%
  Population Hoechst High Intensity Objects (%): 0%
  Population Membrane Permeable-Phenotype (%): 11% and 12%
  Population Mitochondria Different-Phenotype (%): 3% and 6%
  Population Mitotic Cells (%): 54% and 62%
  Population Normal (%): 100%
  Population Pyknosed Nuclei (%): 16% and 19%
  Population Tubulin-Different-Phenotype (%): 24% and 26%
  Total Cell Count: 189 and 184
Fibroblast; [3]
  Population Apoptotic (%): 42% and 68%
  Population Healthy Nuclei (%): 25% and 72%
  Population Hoechst High Intensity Objects (%): 1% and 0%
  Population Mitochondria Different-Phenotype (%): 2% and 1%
  Population Mitotic Cells (%): 57% and 31%
  Population Normal (%): 98% and 99%
  Population Pyknosed Nuclei (%): 23% and 11%
  Total Cell Count: 149 and 256
Fibroblast; [4]
  Population Apoptotic (%): 53% and 51%
  Population Fragmented Nuclei (%): 24% and 28%
  Population Healthy Nuclei (%): 63% and 56%
  Population Hoechst High Intensity Objects (%): 0%
  Population Membrane Permeable-Phenotype (%): 4% and 7%
  Population Mitochondria Different-Phenotype (%): 0% and 5%
  Population Mitotic Cells (%): 46% and 48%
  Population Normal (%): 99% and 100%
  Population Pyknosed Nuclei (%): 12% and 14%
  Population Tubulin-Different-Phenotype (%): 23% and 28%
  Total Cell Count: 208
Fibroblast; [5]
  Population Apoptotic (%): 65% and 56%
  Population Fragmented Nuclei (%): 18% and 21%
  Population Healthy Nuclei (%): 67% and 59%
  Population Hoechst High Intensity Objects (%): 0%
  Population Membrane Permeable-Phenotype (%): 4% and 5%
  Population Mitochondria Different-Phenotype (%): 0% and 1%
  Population Mitotic Cells (%): 34% and 43%
  Population Normal (%): 100% and 99%
  Population Pyknosed Nuclei (%): 13% and 18%
  Population Tubulin-Different-Phenotype (%): 7% and 9%
  Total Cell Count: 258 and 233
Fibroblast; [6]
  Population Apoptotic (%): 60% and 65%
  Population Fragmented Nuclei (%): 33% and 30%
  Population Healthy Nuclei (%): 58% and 60%
  Population Hoechst High Intensity Objects (%): 0%
  Population Membrane Permeable-Phenotype (%): 4% and 6%
  Population Mitochondria Different-Phenotype (%): 0% and 1%
  Population Mitotic Cells (%): 40% and 35%
  Population Normal (%): 99%
  Population Pyknosed Nuclei (%): 7% and 9%
  Population Tubulin-Different-Phenotype (%): 22% and 18%
  Total Cell Count: 255 and 217
